The values below come from ChEMBL document CHEMBL2396611, “Synthesis and mechanism of hypoglycemic activity of benzothiazole derivatives” (J Med Chem, 2013).

Structures are written as SMILES. Activity calls are given as the source filed them. No cut-off for these calls is given here.

Series [1] concerns L6. Description: Activation of AMPKalpha in rat L6 cells assessed as phosphorylation at Thr172 at 100 uM up to 5 hrs by Western blot analysis. It is filed as cell-based. The essentials: (§1)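 L6 myotubes exposed for the indicated times to test compound (100 μM in the first series; 50–150 μM in the second) or 4 mM AICAR. Whole-cell lysates immunoblotted for pThr172-AMPKα, AMPKα and α-tubulin; band densities from three independent experiments vs respective controls.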

Series [2] deals with 5'-AMP-activated protein kinase catalytic subunit alpha-2 (Rattus norvegicus) (UniProt Q09137). Kind of series: Activation of AMPK in rat L6 cells assessed as increase of [3H]dGlc uptake at 10 to 200 uM. The conditions noted are these: TDE = time-dependent effect. It is filed as cell-based. An outline of the steps:
(§2)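 Fully differentiated L6 myotubes preincubated 24 h in αMEM with 2% FCS and 23.0 mmol/L D-glucose, then 4 h serum-free with 0.5% BSA. Compound or DMSO vehicle given for the indicated times or concentrations. Uptake read after 5 min at room temperature in PBS pH 7.4 with 0.1 mmol/L dGlc and 1.3 μCi/mL [3H]dGlc, by scintillation of SDS lysates. Zero-time basal rate set as 100%; n=6.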

The target is the same in series [3]. Kind of series: (§3) Activation of AMPK in rat L6 cells assessed as increase of [3H]dGlc uptake after 5 hrs. It counts as cell-based. An outline of the steps:
as §2

The target is the same in series [4]. Kind of series: Activation of AMPK in rat L6 cells assessed as increase of [3H]dGlc uptake at 150 uM after 5 hrs relative to control. It counts as cell-based. An outline of the steps:
as §2

Series [5] has as its system L6. Description: Activation of AMPKalpha in rat L6 cells assessed as phosphorylation at Thr172 at 150 uM after 40 mins to 5 hrs by Western blot analysis. It is filed as cell-based. An outline of the steps:
as §1

Series [6] has as its target 5'-AMP-activated protein kinase catalytic subunit alpha-2 (Rattus norvegicus) (UniProt Q09137). Description: Activation of AMPK in rat L6 cells assessed as increase of [3H]dGlc uptake at 50 uM after 5 hrs relative to control. It is filed as cell-based. The essentials:
as §2

The test system of series [7] is L6. Kind of series: Activation of AMPKalpha in rat L6 cells assessed as phosphorylation at Thr172 at 100 uM after 60 mins by Western blot analysis. It counts as cell-based. The essentials:
as §1

Series [8] in a line: Lipophilicity, log P of the compound. It is filed as physicochemical. Conditions: octanol/water.
Series [9] relates to L6. Kind of series: Effect on ATP/AMP ratio in rat L6 cells at >100 uM. It counts as ADME, cell-based.
The subject of series [10] is L6. Description: Activation of AMPKalpha in rat L6 cells assessed as phosphorylation at Thr172 at 100 uM after 40 mins by Western blot analysis. It is filed as cell-based. The essentials:
as §1

Series [11] concerns the target 5'-AMP-activated protein kinase catalytic subunit alpha-2 (Rattus norvegicus, UniProt Q09137). The description is as §3. It counts as cell-based. The essentials: as §2
The target in series [12] is 5'-AMP-activated protein kinase catalytic subunit alpha-2 (Rattus norvegicus) (UniProt Q09137). Description: Activation of AMPK in rat L6 cells assessed as increase of [3H]dGlc uptake at 100 uM after 10 to 40 hrs. It counts as cell-based. An outline of the steps:
as §2

Series [13] concerns L6. Description: Activation of AMPKalpha in rat L6 cells assessed as phosphorylation at Thr172 at 100 uM after 24 hrs by Western blot analysis. It is filed as cell-based. An outline of the steps: as §1
For series [14], the target named is 5'-AMP-activated protein kinase catalytic subunit alpha-2 (Rattus norvegicus) (UniProt Q09137). Kind of series: Activation of AMPK in rat L6 cells assessed as increase of [3H]dGlc uptake at 100 uM after 5 hrs in absence of insulin. It counts as cell-based. The essentials:
as §2

Series [15] shares this target. Kind of series: Activation of AMPK in rat L6 cells assessed as increase of [3H]dGlc uptake at 100 uM after 24 hrs. It is filed as cell-based. The essentials:
as §2

Series [16] shares this target. Description: Activation of AMPK in rat L6 cells assessed as increase of [3H]dGlc uptake at > 0.5 mmol/L after 5 hrs. It is filed as cell-based.
The target is the same in series [17]. Description: Activation of AMPK in rat L6 cells assessed as phosphorylation at Thr172 at > 0.5 mmol/L after 5 hrs by Western blot analysis. It counts as cell-based.
For series [18], the target named is 5'-AMP-activated protein kinase catalytic subunit alpha-2 (Homo sapiens) (UniProt P54646). Kind of series: Activation of human recombinant AMPK at 20 uM after 30 mins relative to control. The essentials:
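Recombinant human full-length AMPK assayed with a commercial luminescent kit. Compound at 20 μM or DMSO vehicle (1% v/v) added to the reaction mix for 30 min at ambient temperature. Activity read by luminometer against a calibration curve; basal activity with DMSO set as 100%.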

Series [19] addresses 5'-AMP-activated protein kinase catalytic subunit alpha-2 (Rattus norvegicus) (UniProt Q09137). Description: Activation of AMPK in rat L6 cells assessed as increase of [3H]dGlc uptake at 5 uM after 5 hrs relative to control. It is filed as cell-based. An outline of the steps: as §2
The subject of series [20] is L6. Description: Effect on […] level in rat L6 cells at 3.5 mmol/L after 20 mins in presence of HCGM (reference value: 23 mmol/L). It is filed as ADME, cell-based. Conditions: l6, 20 min, 3500 µM. The essentials:
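Fully differentiated L6 myotubes preconditioned in medium with 23.0 mmol/L D-glucose, then exposed 20 min. Cells washed in cold 0.15 M Tris-HCl pH 7.75, extracted with ice-cold 0.5% TCA, diluted in Tris-HCl and spun 12,000 rpm, 30 min, 4 °C. Supernatant ATP measured by colorimetric kit, expressed per mg protein. Mean ± SEM; two-tailed t test against untreated 23.0 mmol/L glucose cells.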

Chain of 5'-AMP-activated protein kinase catalytic subunit alpha-2 (Q09137 whole entry): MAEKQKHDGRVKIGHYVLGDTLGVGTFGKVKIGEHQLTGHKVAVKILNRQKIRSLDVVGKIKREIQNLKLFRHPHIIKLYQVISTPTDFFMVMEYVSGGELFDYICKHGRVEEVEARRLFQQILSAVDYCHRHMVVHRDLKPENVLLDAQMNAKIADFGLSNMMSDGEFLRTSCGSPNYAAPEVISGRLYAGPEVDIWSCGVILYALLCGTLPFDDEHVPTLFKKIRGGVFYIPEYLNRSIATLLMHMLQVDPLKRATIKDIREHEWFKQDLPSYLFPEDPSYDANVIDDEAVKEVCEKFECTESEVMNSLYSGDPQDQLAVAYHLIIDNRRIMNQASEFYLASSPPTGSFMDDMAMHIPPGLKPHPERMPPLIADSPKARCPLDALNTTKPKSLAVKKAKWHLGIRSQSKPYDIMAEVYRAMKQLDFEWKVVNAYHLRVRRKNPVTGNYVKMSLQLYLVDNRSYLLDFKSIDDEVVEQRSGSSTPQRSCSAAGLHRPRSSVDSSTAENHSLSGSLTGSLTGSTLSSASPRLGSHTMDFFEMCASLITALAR
Chain of 5'-AMP-activated protein kinase catalytic subunit alpha-2 (Rattus norvegicus) (Q09137 whole entry): as above
Chain of 5'-AMP-activated protein kinase catalytic subunit alpha-2 (Homo sapiens) (P54646 whole entry, looked up): as the sequence (Q09137 whole entry) above, with V114M, Q150H, I241V, T348S, M355S, V502F, S505T, N509S, A528V, A549T counted along it

As to `CCCNC(=O)CSc1nc2ccc(OCC)cc2s1`, the result in the series on L6 [1] was Active. The Activity entry was “tde” in [2] and “Dose-dependent effect” in series [3].

For the compound `CCOc1ccc2nc(SSc3nc4ccc(OCC)cc4s3)sc2c1`, the Activity in [4] amounted to 189%. Also, the outcome with L6 [5] was Active.

Consider `CCOc1ccc2nc(SCCC(=O)O)sc2c1`, for which, in [6], the fold change (FC) is 1.8. Moreover, the result in the series with L6 [7] was Active.

The compound `Oc1ccc2nc(S)sc2c1` came in with a logP in series [8] of 1.96.

On to `CCC1SC(N)=NC1=O` (centres undefined), for which, in the series on L6 [9], the Activity result is “Toxic”. For the same compound, the result (in the series on L6 [1]; in series [12]) was inactive. The outcome in the series on L6 [10] was Active. Besides, the concentration for a half-maximal effect (EC50) in [11] worked out at 61.5 µM.

For `Oc1nc2ccc(Br)cc2s1`, the outcome (in the series with L6 [13]; in series [14]; in series [15]) was Active. For the same compound, the 50% effective concentration (EC50) in [11] worked out at 72.9 µM.

As to `NC1=NC(=O)/C(=C\C=C\c2ccc([N+](=O)[O-])o2)S1`, the outcome in [16] and in series [17] was Active.

On to `CCOc1ccc2nc(S)sc2c1`, for which the result (in the series with L6 [13]; in [14]; in series [15]) was Active. In series [8], this compound displayed a logP of 3.17. For the same compound, the EC50 in [11] was determined as 76.1 µM.

As for `Cc1cc(-c2ccc(/C=C3/S/C(=N\c4ccc(Cl)c(C(=O)O)c4)NC3=O)o2)c([N+](=O)[O-])cc1C`, the fold change (FC) turned out to be 2.04 in series [18] and 1.4 in series [19]. Further, the Activity result in series [2] was “tde”; in series [3], “Dose-dependent effect”.

`O=[N+]([O-])c1ccc(O)c([N+](=O)[O-])c1` [2,4-DINITROPHENOL]: the Activity in the series on L6 [20] came out at 0.42 mmol/mg.
